# This is a sample that favours compounds with a hit; in the whole collection about 3.7% have one here.
# NS3 helicase inh: blocks Hepatitis C virus NS3 helicase unwinding. NS3 helicase DNA unwinding, Cy5 molecular beacon fluorescence. actives 0.56% (n = 290,000). inhibition, % at 10.9 µM;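 active = inhibition above the mean of all tested compounds plus 3 SD, set per campaign, cut at about 35% in these data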;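 also: 0% = DMSO wells and 100% = thioflavine S control wells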
#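 Compound dosing – single dose, 10.9 µM nominal final, DMSO 0.8% final · System – NS3 helicase fragment of HCV · Buffer or medium – MOPS pH 6.5, MgCl2, DTT, Tween20, BSA · Signal – Cy5 beacon fluorescence read at start and 1 h · Also added – annealed dual-labelled DNA beacon duplex, ATP-started · Schedule – 1 h at 25 °C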
# TAAR1 antag: antagonists of human TAAR1. actives 1.5% (n = 360,000). inhibition, % at 3 µM. CHO RD-HGA16 TAAR1, Fluo-8 calcium fluorescence, antagonist. Q96RJ0;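 active = inhibition above a per-plate cutoff, the mean inhibition of test compounds on that plate plus 3 SD, cut at about 49% in these data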;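 also: 0% = DMSO plus EC80 beta-PEA response and 100% = DMSO alone without agonist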
# Target sequence (Q96RJ0 whole entry, looked up): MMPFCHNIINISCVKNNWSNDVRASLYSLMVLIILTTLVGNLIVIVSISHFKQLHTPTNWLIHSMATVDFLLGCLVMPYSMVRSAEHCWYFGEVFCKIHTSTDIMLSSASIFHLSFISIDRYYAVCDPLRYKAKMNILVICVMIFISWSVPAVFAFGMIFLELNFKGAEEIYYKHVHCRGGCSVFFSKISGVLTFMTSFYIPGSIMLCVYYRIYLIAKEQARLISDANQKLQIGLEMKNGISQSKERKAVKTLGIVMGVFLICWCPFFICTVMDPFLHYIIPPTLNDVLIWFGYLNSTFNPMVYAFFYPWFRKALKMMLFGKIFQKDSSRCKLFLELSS
#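 Test system: CHO RD-HGA16 cells bearing hTAAR1 | Reagent: β-PEA, EC80 | Compound dosing: 3 µM, single point | Schedule: Dye loading 75 min at 37 °C, then 30 min room temperature | Signal: Calcium fluorescence with Fluo-8 | Evaluation: Percent inhibition of PEA-evoked calcium signal, max/basal emission ratio | Control set: DMSO-only wells and EC80 β-PEA-stimulated wells | Repeats: Singlicate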
# TAAR1 ag: human TAAR1 agonism. CHO RD-HGA16 TAAR1, Fluo-8 calcium fluorescence; vehicle wells 0%, saturating PEA agonist 100%. activation, % at 3 µM. actives 0.99% (n = 360,000);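 active = activation above the mean activation of all test compounds in the run plus 3 SD, cut at about 38% in these data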
#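 System: CHO-derived RD-HGA16 cells with stable Gα16 and human TAAR1. Times: 17-24 h plating, Fluo-8 75 min 37 °C, 30 min RT. Measured by: calcium-sensitive Fluo-8 signal, excitation 470-495, emission 515-575 nm. Read-out basis: % activation relative to PEA EC100 response. Control set: DMSO and PEA EC100. Repeats: no replicates (n 1).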
# HCV core dimer: HCV core protein dimerization inhibition; TR-FRET GST/Flag-core106 dimerization, 1536-well; inhibition, % at 5 µM; actives 0.33% (n = 300,000); AID 1899;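 active = inhibition above the mean of all tested compounds plus 3 SD, set per screening campaign, cut at about 45% in these data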
#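 Assay system: Tagged HCV core106 pair (GST and Flag) | Buffer or medium: KF-containing HEPES buffer, pH 7.45, DTT, CHAPS, BSA | Also added: Eu donor and XL665 acceptor anti-tag antibodies | Dosing: One concentration, 5 µM, in 0.5% DMSO | Timing: 4 h at 22.5 °C | Technique: TR-FRET 671 and 617 nm emission | Repeats: Singlicate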
# rCAG RNA binder: binds r(CAG) RNA repeats; inhibition, % at 3 µM; actives 1.3% (n = 370,000); r(CAG) RNA repeat, TO-PRO-1 dye displacement fluorescence;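 active = inhibition above the plate cutoff, the mean of all test compounds on that plate plus 3 SD, cut at about 35% in these data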;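 also: 0% = DMSO alone and 100% = 100 µM mitoxantrone as full dye displacement; higher means more dye released from RNA so lower well fluorescence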
# NS3 helicase cf: confirmation of Hepatitis C virus NS3 helicase inhibitors; NS3 helicase DNA unwinding, Cy5 molecular beacon fluorescence; AID 1943; shares compounds with NS3 helicase inh; inhibition, % at 10.9 µM; actives 31% (n = 1,600);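 active = inhibition above the mean of all tested compounds plus 3 SD, cutoff set per campaign, cut at about 36% in these data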
# DNA FID counter: displaces DNA intercalator in HCV helicase counter-screen; shares compounds with NS3 helicase inh; DNA fluorescent intercalator displacement, fluorescence; inhibition, % at 7.9 µM; actives 4% (n = 1,600); AID 1945; in the data active = inhibition above about 37%;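 also: 0% = vehicle and 100% = reference compound; higher means more displacement of ethidium bromide from the DNA hairpin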
# DNA FID DR: displaces fluorescent intercalator from DNA, HCV helicase counter-screen | shares compounds with NS3 helicase inh | fluorescent intercalator displacement from DNA, fluorescence | IC50, µM | 120 tested, under 10 active; call rule not given here
# An asterisk follows results filed as active; x = no result given.
SMILES,NS3 helicase inh,TAAR1 antag,TAAR1 ag,HCV core dimer,rCAG RNA binder,NS3 helicase cf,DNA FID counter,others
CCCn1c(/C=C/c2ccco2)nc2ccccc21,52.2*,-11.6,0.7,50.9*,15.9,0.9,4.8,
C[C@@H]1OC(C2CCCCC2)N(C)[C@H]2C[C@H]3c4[nH]c5c(-c6ccc7c(c6)OCO7)cccc5c4CCN3C[C@@H]12 (stereo partly drawn),x,x,x,x,8.3,x,x,
C=CCOc1c(Cl)cc(CNc2ccc(N(C)C)cc2)cc1OC,50.9*,-14.4,2.0,-42.6,11.6,23.3,21.2,
COc1ccc(Cn2ccc3ccc(-c4ccc5ccn(C(=O)C6CC6)c5c4)cc32)cc1,x,x,x,x,19.9,x,x,
CCNc1ccccc1CP(=O)(c1ccccc1)c1ccccc1O (stereo not drawn),63.5*,-20.9,2.7,26.5,8.9,-1.3,6.7,
C/C=C/c1ccc([C@@H]2[C@H](CO)N(S(C)(=O)=O)[C@H]2CN(C)C(=O)CC)cc1,x,x,x,x,4.8,x,x,
COc1cc(/C=C(\C#N)C(=O)NCCc2ccccc2)cc(OC)c1O,16.7,9.3,30.2,-17.7,-3.5,x,x,
CCOC(=O)Cc1csc(NC(=O)CSc2ncnc3c2cnn3-c2ccccc2Cl)n1,-7.4,62.1*,22.8,x,1.4,x,x,
Cc1ccccc1N1C(S)=C(C#N)C(=O)NC1c1cccs1 (stereo not drawn),66.9*,-6.5,1.8,10.5,4.4,-7.1,2.4,
O=c1c2ccccc2nc(SCCN2CCOCC2)n1CCc1ccccc1,-9.6,31.7,6.9,1.8,-4.3,x,x,
O=[N+]([O-])c1cc([N+](=O)[O-])c2oc(-c3ccccc3)c(Br)c2c1O,44.8*,x,x,x,x,74.5*,67.5*,
CC(C)(C)OC(=O)N1c2ccccc2[C@]2(N3CCCC3)C[C@H](C(=O)O)N(C(=O)OC(C)(C)C)[C@H]12,x,x,x,x,7.8,x,x,
COC(=O)C(C(=O)OC)C1OC23CN(S(=O)(=O)c4ccc(C)cc4)C=CC2(C)C3c2ccccc21 (stereo not drawn),x,x,x,x,2.1,x,x,
CCCCCCCCNS(=O)(=O)CC1NCc2cc(OC)ccc21 (stereo not drawn),x,x,x,x,2.8,x,x,
Cn1nnnc1SCc1nc2scc(-c3ccccc3)c2c(=O)[nH]1,-12.6,-1.7,0.0,8.3,5.4,x,x,
O=C(NC(=S)Nc1ccc(-c2ccc(CO)o2)cc1)c1cccs1,36.8*,x,x,51.1*,x,39.7*,12.6,
CCN1Cc2nnn(Cc3ccccc3)c2-c2ccccc2S1(=O)=O,x,x,x,x,0.2,x,x,
Cc1cc(O)c2c(C)c(CC(=O)N3CCN(C(=O)C4COc5ccccc5O4)CC3)c(=O)oc2c1 (stereo not drawn),46.2*,20.2,4.1,-8.3,9.2,-5.2,-30.4,
CCc1ccc(NC(=O)Cc2c(C(=O)O)n(C)c3ccccc23)cc1,37.0*,3.4,4.2,7.7,31.4,51.6*,-25.3,
Cc1c(C(=O)NCc2ccc3c(c2)OCCO3)sc(=O)n1Cc1ccc2c(c1)OCO2,x,25.1,3.0,x,1.4,x,x,
O=c1cc(-c2ccccc2)oc2c1ccc1ccccc12,x,14.6,2.1,x,11.6,x,x,
CC(CCC(=O)O)C1CCC2C3CCC4C[C@H](O)CCC4(C)C3CC(=O)C12C (stereo partly drawn),40.5*,-0.3,3.0,-0.8,4.8,-21.5,-13.3,
COc1ccc(OC)c(NC(=O)C2CC2c2ccccc2)c1 (stereo not drawn),-19.9,-4.7,2.4,4.8,-3.9,x,x,
O=c1c2ccccc2oc2cc(OCc3cccc(F)c3)cc(O)c12,36.7*,-0.6,-0.5,x,12.7,-11.3,16.7,
CCOC(=O)c1c(CC(C)C)csc1NC(C)=O,-5.2,-3.4,13.7,-3.8,-4.7,x,x,
SMILES,NS3 helicase inh,TAAR1 antag,TAAR1 ag,HCV core dimer,rCAG RNA binder,NS3 helicase cf,DNA FID counter,others
COc1ccc(Cn2ccc3ccc(-c4ccc5ccn(C(=O)c6ccccc6OC)c5c4)cc32)cc1,x,x,x,x,14.7,x,x,
CC(=O)Oc1ccc(C23CC4CC(CC(C4)C2)C3)cc1C(=O)O,40.3*,x,x,7.2,x,27.8,-26.0,
CC12CCC3C(CCC4CC(O)CCC43C)C1CC(=O)C2 (stereo not drawn),x,37.8,5.3,x,2.0,x,x,
C=CCn1c(SCC(C)=O)nc2scc(-c3ccco3)c2c1=O,39.0*,17.0,2.9,31.5,21.4,-0.9,3.8,
Cn1cccc1CC(=O)NNC(=S)NC(=O)c1ccc(F)cc1,44.5*,7.7,0.8,-0.3,4.2,-10.1,-2.9,
Cc1ccc(C(CCN(Cc2ccccc2)C(=O)c2ccco2)c2ccco2)cc1 (stereo not drawn),53.9*,33.5,-2.2,37.7,9.6,54.8*,-29.7,DNA FID DR=>79.4
Cc1c[nH]c2cccc(-c3ccccc3)c12,x,x,x,x,4.3,x,x,
COc1ccc(-c2csc(NC(=S)NC(=O)c3cccs3)n2)cc1OC,-6.4,49.6*,3.6,x,30.9,x,x,
O=C(OC12CCCN(C1)/C(=C/c1ccncc1)C2)c1ccccc1 (stereo not drawn),x,x,x,x,2.9,x,x,
CCOC(=O)C1=C(N)N2C(=O)C(C)SC2=C(C(=O)OCC)C1c1ccc(O)cc1 (stereo not drawn),39.1*,-15.9,9.9,5.1,-1.7,-26.5,-29.0,
COc1ccc(C2C(C(=O)c3ccccc3)N3c4ccccc4C=CC3C2[N+](=O)[O-])cc1 (stereo not drawn),4.3,19.2,42.7*,x,-5.9,x,x,
COc1cc(/C=C/C(=O)NCCc2ccc(S(N)(=O)=O)cc2)ccc1OCC#N,-11.2,-6.6,0.1,-1.9,10.9,x,x,
Cc1ccc(C2C(C(=O)c3cc4ccccc4o3)=C(O)C(=O)N2c2cc(C)on2)cc1 (stereo not drawn),64.7*,-7.4,-0.3,0.3,19.5,122.8*,-23.7,DNA FID DR=>79.4
CCCCn1c(/C=C/c2ccco2)nc2ccccc21,44.4*,-0.9,-0.8,44.0,2.4,-13.6,-8.8,
CC1=CC2=NC(=O)/C(=C/c3coc4ccc(Cl)cc4c3=O)C(=N)N2O1,41.9*,27.1,43.2*,6.7,-26.4,-20.5,4.7,
CC1=NNC(=O)C1CC(=O)N/N=C/C(C)=C/c1ccccc1 (stereo not drawn),-13.3,7.7,-0.3,3.7,1.7,x,x,
COc1ccc(N2C(=O)[C@@H]3[C@H](C2=O)[C@H](C(C)=O)N2c4ccccc4C=C[C@@H]32)cc1,-34.2,-25.3,2.0,27.2,18.0,x,x,
COc1ccc(OC)c(NC(=O)Nc2cccc3ccccc23)c1,-4.9,-5.9,1.9,-3.0,5.9,x,x,
